# Paper PMC3684024 (Science translational medicine, 2013)
# Key:
# EAE = settings: cited from earlier work
# [1] = ref [12]; cited from earlier work
# [2] = tested on: animal models of stroke, cardiac and retinal ischemia-reperfusion injury; settings: cited from earlier work
# plasma proteins = settings: ref [13], cited from earlier work
# [3] = molecular target: bovine insulin (beta chain) aggregation (Bos taurus, UniProt P01317); assay: Chaperone assay: inhibition of DTT induced insulin aggregation; format: biochemical
# bovine insulin (beta chain) aggregation, sequence (P01317 25-54 limits assumed): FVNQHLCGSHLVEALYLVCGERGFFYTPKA
# Summary of the method: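 Bovine insulin (150 µg) in 100 mM NaCl, 20 mM Tris pH 7.4, with or without varying peptide or protein concentrations, at 37°C; some runs at pH 5. Reduction is started at time zero with DTT (100 mM stock). Aggregation is followed as absorbance at 360 nm over 20 min. In time-of-addition runs, small heat shock protein or fibrils are added 3, 10 or 16 min after DTT, with a buffer-only addition as dilution control.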
# insulin fibril formation = assay: Inhibition of insulin amyloid fibril formation; format: biochemical, bovine; settings: ThT fluorescence ex 440 nm, em 485 nm (fig. S2)
# Summary of the method: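 Fibril formation is tracked in the DTT-reduced insulin chaperone reaction: bovine insulin in NaCl/Tris pH 7.4 at 37°C, with or without test peptide fibrils. Thioflavin T is added from a 10 µM solution and fluorescence is read at 485 nm with excitation at 440 nm on a microplate reader.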
substance,measurement,setting,value
"73–92 of HspB5: linear peptide region within HspB5, residues 73–92 (DRFSVNLDVKHFSPEELKVK; UniProt P02511 73-92, looked up, fragment)",reduction of paralysis and histological neuroinflammation in EAE,EAE; ref [12],"therapeutic, reducing paralysis and histological neuroinflammation in EAE"
same,chaperone activity,[1],exhibited chaperone activity
Aβ 1–40: peptide from amyloid β A4,anti-inflammatory effect in EAE,"EAE; ameliorating paralysis and reducing brain inflammation, ref [6]",effective anti-inflammatory agents
HspB5: amyloid forming small heat shock protein,therapeutic effect in stroke model,[2]; ref [3],therapeutic
same,therapeutic effect in cardiac and retinal ischemia-reperfusion injury,"[2]; ref [4], [5]",therapeutic
same,number of ligands precipitated from plasma,plasma proteins; enriched and temperature dependent binding,approximately 70
same,"ligands that are acute phase, complement or coagulation proteins",plasma proteins,Greater than 50%
same,therapeutic effect in animal models of multiple sclerosis,EAE; ref [2],therapeutic
same,inhibition of insulin aggregation when given at time 0,[3]; 150 µg HspB5 given at time 0,fully inhibitory dose when given at time 0
same,effect on light scattering when added 3 min after DTT,[3]; 150 µg HspB5 or Tau fibrils added three minutes after dithiothreitol (fig. S3),rapid increase in light scattering
same,effect on light scattering when added at 10 and 16 minutes,[3]; added 10 and 16 minutes after initiation,"increase in light scattering, albeit less of an increase at longer than earlier time points"
same,effect on insulin fibrillization after initiation,"[3]; added after initiation of fibril formation (figs. S3, S4)",can increase the light scattering after initiation of fibril formation
same,inhibition of insulin fibril formation,insulin fibril formation,effective inhibitors of insulin fibril formation
